{
  "source": "ChEMBL document CHEMBL4043093",
  "about": "“2-Oxo-3, 4-dihydropyrimido[4, 5-d]pyrimidinyl derivatives as new irreversible pan fibroblast growth factor receptor (FGFR) inhibitors” (Eur J Med Chem, 2017)",
  "key": {"[1]": {"tested_on": "Tyrosine-protein kinase ABL1 (Homo sapiens), P00519 [Q252H]", "test": "Inhibition of human phosphorylated ABL1 Q252H mutant expressed in HEK293 cells assessed as residual activity at 1000 nM after 30 mins by Kinomescan method relative to control", "format": "cell-based", "summary_of_the_method": "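Single-point screen at a fixed 1 µM, run within a 456-kinase DiscoveRx KINOMEscan panel. Each kinase's read-out is Percent Control, i.e. signal relative to a control without compound. Hits were scored by a Percent Control < 35 cut-off, and an S(35) selectivity score was calculated across the non-mutant kinases.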"}, "[2]": {"biological_target": "Receptor-interacting serine/threonine-protein kinase 2 (Homo sapiens) (UniProt O43353)", "sequence (O43353 whole entry, the tested form may be a part)": "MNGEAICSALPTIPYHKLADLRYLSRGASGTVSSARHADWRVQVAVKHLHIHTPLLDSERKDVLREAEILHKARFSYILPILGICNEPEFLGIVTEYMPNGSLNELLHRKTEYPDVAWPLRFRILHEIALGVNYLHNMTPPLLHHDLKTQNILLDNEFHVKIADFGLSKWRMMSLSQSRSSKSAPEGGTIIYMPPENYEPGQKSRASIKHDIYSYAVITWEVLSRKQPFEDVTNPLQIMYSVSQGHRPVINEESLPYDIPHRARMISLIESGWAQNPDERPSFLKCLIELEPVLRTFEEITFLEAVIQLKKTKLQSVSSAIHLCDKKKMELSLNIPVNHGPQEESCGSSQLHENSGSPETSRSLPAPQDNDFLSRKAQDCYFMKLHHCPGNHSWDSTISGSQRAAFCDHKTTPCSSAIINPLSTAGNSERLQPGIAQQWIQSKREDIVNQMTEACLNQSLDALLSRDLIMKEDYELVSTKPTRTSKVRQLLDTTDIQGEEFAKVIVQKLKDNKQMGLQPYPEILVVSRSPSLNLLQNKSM", "test": "Inhibition of wild-type human partial length RIPK2 (M1 to K310 residues) expressed in Escherichia coli BL21 assessed as residual activity at 1000 nM after 30 mins by Kinomescan method relative to control"}, "[3]": {"biological_target": "Phosphatidylinositol 5-phosphate 4-kinase type-2 gamma (Homo sapiens) (UniProt Q8TBX8)", "sequence (Q8TBX8 whole entry, the tested form may be a part)": "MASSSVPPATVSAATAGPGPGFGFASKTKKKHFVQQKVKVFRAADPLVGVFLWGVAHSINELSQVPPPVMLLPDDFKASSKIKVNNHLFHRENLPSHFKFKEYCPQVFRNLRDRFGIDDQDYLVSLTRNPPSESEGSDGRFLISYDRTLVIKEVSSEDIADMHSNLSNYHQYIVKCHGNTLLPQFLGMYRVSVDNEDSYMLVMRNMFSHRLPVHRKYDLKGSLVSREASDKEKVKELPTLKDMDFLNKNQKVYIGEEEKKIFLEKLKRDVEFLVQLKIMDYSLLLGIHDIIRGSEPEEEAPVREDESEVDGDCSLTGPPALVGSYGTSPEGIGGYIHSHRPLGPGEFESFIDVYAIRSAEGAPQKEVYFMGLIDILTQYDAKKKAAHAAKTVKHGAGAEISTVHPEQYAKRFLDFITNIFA", "test": "Inhibition of wild-type human partial length PIP5K2C (M1 to A421 residues) expressed in HEK293 cells assessed as residual activity at 1000 nM after 30 mins by Kinomescan method relative to control", "format": "cell-based"}},
  "data": [
    {"smiles": "COc1cc(OC)c(Cl)c(N2Cc3cnc(Nc4ccc(F)cc4)nc3N(C3CCN(C(=O)/C=C/CN(C)C)CC3)C2=O)c1Cl", "values": [
      {"measurement": "Activity", "setting": "[1]", "value": 31, "unit": "%"},
      {"measurement": "Activity", "setting": "[2]", "value": 100, "unit": "%"},
      {"measurement": "Activity", "setting": "[3]", "value": 6.3, "unit": "%"}
    ]}
  ]
}
